Data published in ChEMBL document CHEMBL2380254, “Optimization of tocotrienols as antiproliferative and antimigratory leads” (Eur J Med Chem, 2013).

Tests used:
Format in all cases: functional
SK-OV-3 = experiment: Growth inhibition of human SKOV3 cells assessed as cell growth at 10 uM after 48 hrs by sulforhodamine B assay; conditions: SK-OV-3, 48 h, read-out: Activity
In short: (§1)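 Single-dose NCI-60 test at 10 µM. Cells were grown in RPMI 1640 with 5% FBS and 2 mM L-glutamine, preincubated 24 h, with T0 plates TCA-fixed. Exposure was 48 h at 37 °C, 5% CO2. Cells were fixed with cold TCA (final 10%, 4 °C, 60 min), stained with SRB and read at 515 nm. Percent growth was taken relative to T0 and untreated control; negative values denote cell kill.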

UACC-257 [1] = experiment: Growth inhibition of human UACC257 cells assessed as cell growth at 10 uM after 48 hrs by sulforhodamine B assay; conditions: UACC-257, 48 h, read-out: Activity; in short: as §1
SNB-19 = experiment: Growth inhibition of human SNB19 cells assessed as cell growth at 10 uM after 48 hrs by sulforhodamine B assay; conditions: SNB-19, 48 h, read-out: Activity; in short: as §1
SW-620 = experiment: Growth inhibition of human SW620 cells assessed as cell growth at 10 uM after 48 hrs by sulforhodamine B assay; conditions: SW-620, 48 h, read-out: Activity; in short: as §1
HCT-15 = experiment: Growth inhibition of human HCT15 cells assessed as cell growth at 10 uM after 48 hrs by sulforhodamine B assay; conditions: HCT-15, 48 h, read-out: Activity
In short: (§2)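 NCI-60 single-dose screen at 10 µM: cells in RPMI 1640 with 5% FBS, preincubated 24 h, then exposed 48 h at 37 °C. TCA fixation (16% final for suspension cells), SRB staining, absorbance 515 nm. Percent growth relative to time-zero and untreated control plates; negative values indicate cell kill.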

[2] = Growth inhibition of human HCC2998 cells assessed as cell growth at 10 uM after 48 hrs by sulforhodamine B assay; conditions: HCC 2998, 48 h, read-out: Activity; in short: as §2
NCI-H226 [3] = experiment: Growth inhibition of human NCI-H226 cells assessed as cell growth at 10 uM after 48 hrs by sulforhodamine B assay; conditions: NCI-H226, 48 h, read-out: Activity
In short: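 Single-dose NCI-60 screen: adherent cells in RPMI 1640 with 5% FBS were exposed to 10 µM for 48 h at 37 °C after a 24 h preincubation. They were fixed in situ with cold TCA (10% final), stained with 0.4% SRB in 1% acetic acid, solubilized in 10 mM Tris base, and read at 515 nm. Percent growth was taken relative to time-zero and control plates.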

A549 [4] = experiment: Growth inhibition of human A549/ATCC cells assessed as cell growth at 10 uM after 48 hrs by sulforhodamine B assay; conditions: A549, 48 h, read-out: Activity; in short: as §2
SR = experiment: Growth inhibition of human SR cells assessed as cell growth at 10 uM after 48 hrs by sulforhodamine B assay; conditions: read-out: Activity
In short: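 Suspension line in RPMI 1640 with 5% FBS, single 10 µM dose for 48 h. Settled cells were fixed with TCA (final 16%), then SRB-stained and read at 515 nm. Percent growth was taken versus T0 and control; negative values denote cytotoxicity.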

RPMI-8226 = experiment: Growth inhibition of human RPMI8226 cells assessed as cell growth at 10 uM after 48 hrs by sulforhodamine B assay; conditions: RPMI-8226, 48 h, read-out: Activity
In short: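 Single 10 µM dose applied to suspension cells in RPMI 1640 with 5% FBS and 2 mM L-glutamine for 48 h at 37 °C. Settled cells were fixed with 80% TCA (16% final), stained with SRB, and read at 515 nm. Percent growth was calculated against time-zero and untreated control optical densities.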

BT-549 = experiment: Growth inhibition of human BT549 cells after 48 hrs by sulforhodamine B assay; conditions: BT-549, 48 h
In short: (§3)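 NCI-60 screen: cells in RPMI 1640 with 5% FBS and 2 mM glutamine, 5000–40,000 cells/well, preincubated 24 h. Five concentrations (10-fold dilutions; 100 to 0.001 µM) applied for 48 h at 37 °C. TCA fixation, SRB stain, absorbance at 515 nm. Time-zero plates included; GI50 where 100×(T−T0)/(C−T0)=50.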

DU-145 = experiment: Growth inhibition of human DU145 cells after 48 hrs by sulforhodamine B assay; conditions: DU-145, 48 h; in short: as §3
PC-3 = experiment: Growth inhibition of human PC3 cells after 48 hrs by sulforhodamine B assay; conditions: PC-3, 48 h
In short: (§4)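 NCI-60 panel cells grown in RPMI 1640 with 5% FBS and 2 mM L-glutamine, seeded at 5000–40,000 cells/well and preincubated 24 h. Five 10-fold dilutions (0.001–100 µM) from DMSO stocks were added for 48 h at 37 °C. Adherent cells were fixed with cold TCA (10% final) for 60 min at 4 °C, stained with 0.4% SRB, and read at 515 nm. GI50 was set where 100×(T−T0)/(C−T0)=50.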

RXF 393 = experiment: Growth inhibition of human RXF393 cells after 48 hrs by sulforhodamine B assay; conditions: RXF 393, 48 h; in short: as §4
UACC-257 [5] = experiment: Growth inhibition of human UACC257 cells after 48 hrs by sulforhodamine B assay; conditions: UACC-257, 48 h
In short: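 NCI-60 five-dose screen. Cells were grown in RPMI 1640 with 5% FBS and 2 mM L-glutamine, plated at 5000–40,000 cells/well and incubated 24 h before dosing, with T0 plates TCA-fixed. DMSO stocks were diluted to doses of […] and exposed 48 h at 37 °C, 5% CO2. Cells were fixed with cold TCA (final 10%, 60 min, 4 °C), stained with 0.4% SRB in 1% acetic acid for 10 min, solubilized in 10 mM trizma base and read at 515 nm. GI50 is where 100×(T−T0)/(C−T0)=50.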

SK-MEL-2 = experiment: Growth inhibition of human SK-MEL-2 cells after 48 hrs by sulforhodamine B assay; conditions: SK-MEL-2, 48 h; in short: as §4
LOX IMVI = experiment: Growth inhibition of human LOXIMVI cells after 48 hrs by sulforhodamine B assay; in short: as §3
KM12 = experiment: Growth inhibition of human KM12 cells after 48 hrs by sulforhodamine B assay; conditions: KM12, 48 h; in short: as §3
HT-29 = experiment: Growth inhibition of human HT-29 cells after 48 hrs by sulforhodamine B assay; conditions: HT-29, 48 h; in short: as §3
HCT-116 = experiment: Growth inhibition of human HCT116 cells after 48 hrs by sulforhodamine B assay; conditions: HCT-116, 48 h; in short: as §3
NCI-H226 [6] = experiment: Growth inhibition of human NCI-H226 cells after 48 hrs by sulforhodamine B assay; conditions: NCI-H226, 48 h; in short: as §4
HOP-62 = experiment: Growth inhibition of human HOP62 cells after 48 hrs by sulforhodamine B assay; conditions: HOP-62, 48 h; in short: as §3
A549 [7] = experiment: Growth inhibition of human A549/ATCC cells after 48 hrs by sulforhodamine B assay; conditions: A549, 48 h; in short: as §3
CCRF-CEM = experiment: Growth inhibition of human CCRF-CEM cells after 48 hrs by sulforhodamine B assay; in short: as §3

Row | Structure (SMILES) | growth at 10 µM (SK-OV-3) [%] | growth at 10 µM (UACC-257 [1]) [%] | growth at 10 µM (SNB-19) [%] | growth at 10 µM (SW-620) [%] | growth at 10 µM (HCT-15) [%] | growth at 10 µM [2] [%] | growth at 10 µM (NCI-H226 [3]) [%] | growth at 10 µM (A549 [4]) [%] | growth at 10 µM (SR) [%] | growth at 10 µM (RPMI-8226) [%] | GI50 (BT-549) [µM] | GI50 (DU-145) [µM] | GI50 (PC-3) [µM] | GI50 (RXF 393) [µM] | GI50 (UACC-257 [5]) [µM] | GI50 (SK-MEL-2) [µM] | GI50 (LOX IMVI) [µM] | GI50 (KM12) [µM] | GI50 (HT-29) [µM] | GI50 (HCT-116) [µM] | other results
1 | CC(C)=CCC/C(C)=C/CC/C(C)=C/CC[C@]1(C)CCc2c3c(c(C)c(C)c2O1)OCN(CCCCCO)C3 | 101 | 110 | 86.5 | -18.6 | 105 | 60.8 | 102 | 80.3 | -44.4 | 1.02 | 7.34 | 6.28 | 5.71 | 1.94 | 6.97 | 7.47 | 6.07 | 7.41 | 3.74 | 5.25 | GI50 (NCI-H226 [6]): 6.19 µM; GI50 (HOP-62): 5.9 µM; GI50 (A549 [7]): 6.19 µM; GI50 (CCRF-CEM): 7.83 µM
2 | CC(C)=CCC/C(C)=C/CC/C(C)=C/CC[C@]1(C)CCc2c3c(cc(C)c2O1)OCN(CCCCCCCCCCCCO)C3 | – | 64.3 | 92.7 | 95.2 | 82.9 | 68.7 | 80.6 | 47.6 | -19.6 | 15.8 | – | – | – | – | – | – | – | – | – | – | –
3 | CC(C)=CCC/C(C)=C/CC/C(C)=C/CC[C@]1(C)CCc2cc(O)c(C)c(C)c2O1 [GAMMA-TOCOTRIENOL] | – | 123 | 114 | 110 | 102 | 115 | 90.8 | 105 | 85.5 | 78 | – | – | – | – | – | – | – | – | – | – | –
4 | COc1ccc(CCNCc2c(O)c(C)c(C)c3c2CC[C@@](C)(CC/C=C(\C)CC/C=C(\C)CCC=C(C)C)O3)cc1OC | 105 | 107 | 89.6 | 47.2 | 104 | -25.9 | 106 | 91.8 | 7.87 | – | – | – | – | – | – | – | – | – | – | – | –
5 | CC(C)=CCC/C(C)=C/CC/C(C)=C/CC[C@]1(C)CCc2c(CNCCc3ccc(O)cc3)c(O)c(C)c(C)c2O1 | 102 | 102 | 99.8 | 101 | 106 | 57.7 | 105 | 94.2 | 18.5 | – | – | – | – | – | – | – | – | – | – | – | –
6 | CC(C)=CCC/C(C)=C/CC/C(C)=C/CC[C@]1(C)CCc2c3c(cc(C)c2O1)OCN(CCc1ccc(O)cc1)C3 | 69.1 | 105 | 92.1 | -95.2 | 80.4 | -84.7 | 88.7 | 76.6 | 1.96 | – | 7.06 | 5.75 | 5.07 | 3.34 | 7.33 | 7.02 | 2.09 | 1.6 | 3.53 | 3.88 | GI50 (NCI-H226 [6]): 5.4 µM; GI50 (HOP-62): 5.66 µM; GI50 (A549 [7]): 6.09 µM; GI50 (CCRF-CEM): 1.75 µM
